5 molecules from publication PMC3604071 (Nature chemical biology, 2013) can be followed below.

Series [1] deals with Shh signaling (Gli1 activation) in NIH 3T3 cells. As to the kind of experiment: Gli-responsive luciferase reporter assay in Shh-transfected NIH 3T3 cells. In kind it is cell-based. Particulars: for Gli-responsive luciferase activation (FL/RL ratio): NIH 3T3 cells cotransfected with Shh, 10 μM, 24 h. In short, it runs like this:
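NIH 3T3 cells cotransfected with pRL-TK, 8XGliBS-firefly luciferase (or mutant reporter) and Shh plasmids. Seeded 24 h later at 1×10^6 cells/well and grown to confluence. Treated 24 h with DMSO or 10 μM test compound. Firefly and Renilla luciferase measured in lysates; FL/RL ratio normalized to DMSO-treated cells.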

The test system of series [2] is Shh and Hhat in COS-1 cells. As to the kind of experiment: Shh autoprocessing, Shh/Hhat levels and localization in COS-1 cells. It is filed as cell-based. The conditions noted are these: 10µM, 5h. In short, it runs like this: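 COS-1 cells were transfected with Shh and HA-Hhat and reseeded on coverslips after 24 h. A day later they were fixed in 4% paraformaldehyde for 20 min and permeabilized with 0.2% Triton X-100. After blocking in 3% BSA, cells took rabbit anti-Shh (1:100) and mouse anti-HA (1:200) for 1 h, then Alexa-conjugated secondaries and Hoechst for 45 min. Confocal imaging at 63X: 5–10 images per slide, ≥2 slides per condition, three experiments. Protein levels by Western blot.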

The subject of series [3] is Gli1 activation in Shh Light II cells. Briefly: Gli luciferase reporter assay in Shh Light II cells. It is filed as cell-based. Particulars: 10 μM RU-SKI 43, 24 h. In short, it runs like this: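 Shh Light II cells (stable Gli1 luciferase reporter) grown to confluence, moved to 0.5% serum medium, and exposed 24 h to DMSO or 10 μM test compound, with or without 100 nM SAG or 1 μg/mL Shh (C24II). Dual firefly/Renilla luciferase read in lysates. FL/RL ratio normalized to cells given DMSO or compound alone; experiment done at least twice.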
A general note: Reporter assays use an easily measured gene product as a stand-in for the process of interest.

The nature of series [4]: Half-life in mouse plasma after IV administration. In kind it is in vivo.
The test system of series [5] is palmitoylation of H-Ras. As to the kind of experiment: H-Ras palmitoylation in COS-1 cells. In kind it is cell-based. The conditions noted are these: COS-1 cells expressing H-Ras N17. In short, it runs like this: (§1)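 COS-1 cells co-transfected with Shh and HA-Hhat plus H-Ras or Fyn. Test compound or DMSO was added the night before or at the start of serum starvation. Cells were starved 1 h in DMEM with 2% dialyzed FCS, then labeled with 15–30 μCi/ml 125I-iodo-palmitate for 4 h at 37°C. Lysates in RIPA were cleared at 100,000xg, immunoprecipitated 16 h at 4°C, run on 12.5% SDS-PAGE and phosphorimaged. Duplicates, repeated ≥3 times.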

For series [6], the system named is palmitoylation of Fyn. As to the kind of experiment: Fyn palmitoylation in COS-1 cells. In kind it is cell-based. The conditions noted are these: COS-1 cells expressing Fyn. The gist of the method:
as §1

In series [7] the test system is paracrine Shh signaling in C3H10T1/2 cells. Briefly: C3H10T1/2 alkaline phosphatase reporter assay. In kind it is cell-based. In short, it runs like this:
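C3H10T1/2 reporter cells and COS-1 cells transfected with HA-Hhat and Shh plasmids plated alone or cocultured (4:1), 24 h at 37°C. Medium then switched to DMSO or 10 μM test compound for 72 h, with re-addition at 48 h. Alkaline phosphatase measured in lysates with a fluorogenic FDP substrate kit, read over 30 min at 5-min intervals; mean ± SD, n=3.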

In series [8] the target is T1, Porcupine (Mus musculus, UniProt Q9JJJ7).
T1 sequence (Q9JJJ7 1-461): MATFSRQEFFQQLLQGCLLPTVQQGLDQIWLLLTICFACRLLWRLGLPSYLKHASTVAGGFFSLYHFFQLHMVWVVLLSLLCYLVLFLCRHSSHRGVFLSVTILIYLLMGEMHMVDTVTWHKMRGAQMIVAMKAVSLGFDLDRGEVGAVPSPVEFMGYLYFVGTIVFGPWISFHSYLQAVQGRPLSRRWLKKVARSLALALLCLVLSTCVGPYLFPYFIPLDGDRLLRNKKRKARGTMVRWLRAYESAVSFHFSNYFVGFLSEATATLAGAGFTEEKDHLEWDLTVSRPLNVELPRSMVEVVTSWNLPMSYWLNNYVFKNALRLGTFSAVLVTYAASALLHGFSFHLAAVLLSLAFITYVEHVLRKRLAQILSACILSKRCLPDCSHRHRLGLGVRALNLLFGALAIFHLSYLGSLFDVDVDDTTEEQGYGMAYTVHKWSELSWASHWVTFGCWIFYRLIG
Briefly: Wnt3a fatty acylation by Porcupine in L Wnt-3a cells. In kind it is cell-based. Particulars: Mouse L Wnt-3a cells, FLAG-Porcupine. The gist of the method:
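Mouse L-Wnt3a cells transfected with 6 μg FLAG-Porcupine or empty vector. After 48 h, serum-starved 3 h in DMEM with 2% dialyzed FCS plus DMSO, 10 μM test compound or 100 nM reference Porcupine inhibitor. Labeled 6 h with 40 μCi 125I-iodo-pentadecanoate. Wnt3a and FLAG-Porcupine immunoprecipitated 16 h at 4°C, then SDS-PAGE, western blot, phosphorimaging. Duplicates, repeated three times.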

The subject of series [9] is myristoylation of c-Src. Briefly: c-Src myristoylation in COS-1 cells. It is filed as cell-based. The conditions noted are these: COS-1 cells expressing c-Src. In short, it runs like this:
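COS-1 cells were transfected with Shh, HA-Hhat and Src, with test compound or DMSO added the night before or at the start of starvation. After 1 h starvation in DMEM with 2% dialyzed FCS, 30 μCi/ml 125I-iodo-tridecanoate was added for 4 h at 37°C. RIPA lysates were cleared at 100,000xg, immunoprecipitated overnight at 4°C, resolved on 12.5% SDS-PAGE and quantified by phosphorimager. Duplicates, ≥3 repeats.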

Series [10] concerns Shh signaling in SuFu−/− cells. As to the kind of experiment: Gli luciferase reporter assay in SuFu-/- cells. It is filed as cell-based, murine. The conditions noted are these: 10 μM, 24h. In short, it runs like this:
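SuFu−/− mouse embryonic fibroblasts transfected with wild-type or mutant 8XGliBS-firefly luciferase plus pRL-TK Renilla plasmids. Reseeded 24 h later, grown to confluence, then given DMSO or 10 μM test compound for 24 h. Dual luciferase measured in lysates as FL/RL ratio; mean ± SD (n=2–4), experiment run at least twice.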

For series [11], the target named is Hhat (Homo sapiens, UniProt Q5VTY9). Briefly: RU-SKI 43 inhibition kinetics with purified Hhat and ShhN. It is filed as biochemical. Particulars: Ki with respect to 125I-iodo-palmitoylCoA, noncompetitive inhibitor; purified Hhat, 125I-iodo-palmitoylCoA titrated, 38μM ShhN.
Series [12] relates to Hhat-mediated Shh palmitoylation in COS-1 cells. Briefly: Shh palmitoylation in COS-1 cells. It is filed as cell-based. In short, it runs like this: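 COS-1 cells transfected with Shh and HA-Hhat given test compound or DMSO overnight or from the start of […] serum starvation (DMEM, 2% dialyzed FCS). Labeled 4 h at 37°C with 15–30 μCi/ml 125I-iodo-palmitate. Lysed in RIPA, ultracentrifuged, immunoprecipitated 16 h at 4°C, SDS-PAGE with western blot and phosphorimaging. Duplicates, repeated at least three times.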

Entries after “also recorded” stand apart in the source; their conditions may differ.

Chain of Hhat (Q5VTY9 whole entry): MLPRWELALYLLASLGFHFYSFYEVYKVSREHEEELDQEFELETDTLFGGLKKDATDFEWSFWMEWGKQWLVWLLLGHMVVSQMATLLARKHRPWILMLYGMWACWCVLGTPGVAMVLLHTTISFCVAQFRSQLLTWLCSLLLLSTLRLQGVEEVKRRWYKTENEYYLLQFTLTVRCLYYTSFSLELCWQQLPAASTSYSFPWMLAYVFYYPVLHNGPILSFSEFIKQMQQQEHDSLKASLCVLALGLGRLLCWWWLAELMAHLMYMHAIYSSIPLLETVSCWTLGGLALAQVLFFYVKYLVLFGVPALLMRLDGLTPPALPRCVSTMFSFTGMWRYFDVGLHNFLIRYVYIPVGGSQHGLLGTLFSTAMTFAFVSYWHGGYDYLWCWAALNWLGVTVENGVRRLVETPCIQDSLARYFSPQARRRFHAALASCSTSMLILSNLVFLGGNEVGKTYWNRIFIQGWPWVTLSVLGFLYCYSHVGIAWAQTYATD

On to `Cc1c(C(=O)Nc2ccc(N3C[C@@H](C)O[C@@H](C)C3)nc2)cccc1-c1ccc(OC(F)(F)F)cc1` [LDE225, reference compound], for which the “Gli-responsive luciferase activation (FL/RL ratio)” value in series [1] is recorded as “blocked luciferase activation”.

In the case of `CNC1CCC(N(Cc2cccc(-c3ccncc3)c2)C(=O)c2sc3ccccc3c2Cl)CC1` (stereo not shown) [SAG, reference compound], the “Gli1 activation in untreated Shh-expressing cells” value in series [1] (Shh-expressing NIH 3T3 cells, 100nM SAG) was “neither SAG (Supplementary Fig. 8) nor overexpression of Smo[17] activated Gli1 to levels higher than those achieved with Shh alone”.

Consider `CCC(C)CNCC(=O)N1CCc2sccc2C1COc1cccc(C)c1` (stereo not shown) [RU-SKI 43, 2-((2-methylbutyl)amino)-1-(4-((m-tolyloxy)methyl)-6,7-dihydrothieno[3,2-c]pyridin-5(4H)-yl)ethanone], for which the “Shh autoprocessing, steady-state levels of Shh and Hhat, subcellular localization of Shh and Hhat” value in series [2] was “did not alter”. Further, in [3] (100 nM SAG), the “Effect on activation of Gli1 by SAG” value is “does not affect exogenous Shh pathway activation; also recorded: no effect”. Further, the “Effect on activation of Gli1 by recombinant Shh (C24II)” value in [3] (1μg/mL Shh (C24II)) is “does not affect exogenous Shh pathway activation; also recorded: no effect”. Also, the half-life (usually the time in which the quantity being followed falls by half) in series [4] was found to be 17 min. The “Palmitoylation of H-Ras” value in [5] is “Neither palmitoylation of H-Ras and Fyn nor myristoylation of c-Src was affected”. Also, the “Palmitoylation of Fyn” value in series [6] is “Neither palmitoylation of H-Ras and Fyn nor myristoylation of c-Src was affected”. Also, the “Alkaline phosphatase (AP) activity” value in series [7] (C3H10T1/2 cocultured with COS-1 expressing Shh and Hhat, 10 μM, 72h) was “blocks paracrine Shh signaling; also recorded: reduced to baseline”. In series [8] (10 μM), the “Fatty acylation of Wnt3a by Porcupine” value is on record as “does not inhibit Porcupine; also recorded: no effect”. Besides, the “Myristoylation of c-Src” value in [9] is “Neither palmitoylation of H-Ras and Fyn nor myristoylation of c-Src was affected”. Further, the “Effect on Shh signaling in SuFu−/− cells” value in series [10] is on record as “does not affect Shh pathway activation; also recorded: no effect”. Further, the Ki (as a rule, the equilibrium dissociation constant of an inhibitor or competing ligand from its target) in series [11] was 6.9 µM. In addition, in series [12] (COS-1 cells expressing HA-Hhat and Shh, 0, 10 or 20 μM, 5 h), the “Inhibition of Shh palmitoylation in cells” value was “Dose-dependent inhibition”. Moreover, in series [12] (COS-1 cells expressing HA-Hhat and Shh, 25 μM compound, 16 h), the “Radiolabel incorporation into ShhN in cells” value was “strongly inhibited”. The “Palmitoylation of Shh by endogenous Hhat” value in series [12] (COS-1 cells transfected with Shh only, 10 µM) is recorded as “inhibited”. Moreover, the “Effect of Hhat overexpression on inhibition of Shh palmitoylation” value in series [12] (transfected COS-1 cells, increasing amounts of Hhat, 10µM) is reported as “reduced the ability of RU-SKI 43 to inhibit Shh palmitoylation”. For the same molecule, the “Effect of Porcupine overexpression on inhibition of Shh palmitoylation” value in [12] (transfected COS-1 cells, increasing amounts of Porcupine, 10µM) was “no effect”. Besides, the “Gli-responsive luciferase activation (FL/RL ratio)” value in series [1] is given as “blocks Gli activation; also recorded: blocked luciferase activation”. Further, the “Rescue of the inhibitory effect with SAG or Shh (C24II)” value in [1] (Shh-transfected NIH 3T3 cells, 10µM RU-SKI 43 with 100nM SAG or 1µg/mL Shh (C24II), 24h) is “not able to rescue”.

For the molecule `Cc1cc(-c2ccc(CC(=O)Nc3ccc(-c4cccnc4)cc3)cc2)ccn1` [Wnt C59, reference compound], in series [8] (100 nM), the “Fatty acylation of Wnt3a by Porcupine” value is “blocked radiolabel incorporation”.

B1: Noggin: the BMP inhibitor Noggin (protein, UniProt Q13253 28-232, looked up)
Noggin: QHYLHIRPAPSDNLPLVDLIEHPDPIFDPKEKDLNETLLRSLLGGHYDPGFMATSPPEDRPGGGGGAAGGAEDLAELDQLLRQRPSGAMPSEIKGLEFSEGLAQGKKQRLSKKLRRKLQMWLWSQTFCPVLYAWNDLGSRFWPRYVKVGSCFSKRSCSVPEGMVCKPSKSVHLTVLRWRCQRRGGQRCGWIPIQYPIISECKCSC
As for B1, in [7] (BMP inhibitor control, concentration not given), the “Alkaline phosphatase (AP) activity” value is recorded as “no effect”.
